# Test results taken from ChEMBL document CHEMBL1914441, “Discovery and optimization of a biphenylacetic acid series of prostaglandin D2 receptor DP2 antagonists with efficacy in a murine model of allergic rhinitis” (Bioorg Med Chem Lett, 2011).
# Activity calls are given as the source filed them. No cut-off for these calls is given here.
# Assays:
# [1] = biological target: T1, Prostaglandin D2 receptor 2 (Homo sapiens, UniProt Q9Y5Y4); experiment: Displacement of [3H]-PGD2 from human prostanoid DP2 receptor expressed in human 293T cells by liquid scintillation counting; format: cell-based
# T1 sequence (Q9Y5Y4 whole entry): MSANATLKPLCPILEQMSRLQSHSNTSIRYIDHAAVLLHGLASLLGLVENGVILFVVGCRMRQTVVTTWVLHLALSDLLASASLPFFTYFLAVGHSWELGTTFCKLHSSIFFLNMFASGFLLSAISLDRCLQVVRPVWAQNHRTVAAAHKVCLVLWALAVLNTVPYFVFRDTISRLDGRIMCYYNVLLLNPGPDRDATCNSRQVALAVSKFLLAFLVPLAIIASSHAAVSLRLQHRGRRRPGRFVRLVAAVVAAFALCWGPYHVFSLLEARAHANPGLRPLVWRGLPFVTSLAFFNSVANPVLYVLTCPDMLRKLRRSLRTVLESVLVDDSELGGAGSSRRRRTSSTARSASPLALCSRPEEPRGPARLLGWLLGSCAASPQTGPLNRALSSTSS
# Procedure, shortened: (§1)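 Membranes from 293 cells stably expressing human DP2 were incubated with [³H]-PGD₂ across increasing compound concentrations. Membranes were harvested and washed, and bound radioactivity was counted. The IC50 is the concentration giving 50% inhibition of [³H]-PGD₂ binding. The assay was run without and with 0.2% human serum albumin to gauge protein shift. Mean of at least three experiments.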
# [2] = biological target: T1, Prostaglandin D2 receptor 2; experiment: Displacement of [3H]-PGD2 from human prostanoid DP2 receptor expressed in human 293T cells by liquid scintillation counting in presence of 0.2 % human serum albumin; format: cell-based; procedure, shortened: as §1
# Thromboxane A2 receptor = biological target: T2, Thromboxane A2 receptor (Homo sapiens, UniProt P21731); experiment: Displacement of [3H]-SQ-29,548 from human TP receptor expressed in human platelet membranes; format: cell membranes
# T2 sequence (P21731 whole entry): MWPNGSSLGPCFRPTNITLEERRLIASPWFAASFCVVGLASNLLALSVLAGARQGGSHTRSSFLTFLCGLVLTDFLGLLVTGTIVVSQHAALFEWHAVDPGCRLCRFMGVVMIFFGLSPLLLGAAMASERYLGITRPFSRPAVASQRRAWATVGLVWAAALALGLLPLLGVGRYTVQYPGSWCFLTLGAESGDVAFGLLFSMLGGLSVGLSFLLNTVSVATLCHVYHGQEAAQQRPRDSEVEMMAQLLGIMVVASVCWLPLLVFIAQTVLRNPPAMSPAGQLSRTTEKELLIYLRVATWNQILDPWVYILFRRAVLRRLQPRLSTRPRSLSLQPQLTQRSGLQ
# Procedure, shortened: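 TP binding was measured with human platelet membranes and ³H-SQ-29,548 as radioligand.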
# Prostacyclin receptor = Prostacyclin receptor (Homo sapiens, UniProt P43119); experiment: Displacement of [3H]-iloprost from human prostanoid IP receptor expressed in human 293T cells membranes; format: cell membranes
# Procedure, shortened: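 IP binding was measured with membranes from hIP/293 cells and ³H-iloprost as radioligand.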
# [3] = biological target: T3, Prostaglandin D2 receptor (Homo sapiens, UniProt Q13258); experiment: Displacement of [3H]-PGD2 from human DP1 receptor expressed in human platelet membranes; format: cell membranes
# T3 sequence (Q13258 whole entry): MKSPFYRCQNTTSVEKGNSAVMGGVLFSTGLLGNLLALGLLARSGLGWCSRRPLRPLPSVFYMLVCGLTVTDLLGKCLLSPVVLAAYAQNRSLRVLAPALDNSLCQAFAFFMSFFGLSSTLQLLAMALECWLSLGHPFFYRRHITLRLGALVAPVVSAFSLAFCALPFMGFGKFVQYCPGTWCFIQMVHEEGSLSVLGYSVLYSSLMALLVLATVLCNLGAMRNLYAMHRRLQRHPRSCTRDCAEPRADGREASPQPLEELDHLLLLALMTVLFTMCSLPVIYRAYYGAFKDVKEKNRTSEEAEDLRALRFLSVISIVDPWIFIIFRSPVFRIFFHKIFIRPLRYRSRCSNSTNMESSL
# Cytochrome P450 2C9 = Cytochrome P450 2C9 (Homo sapiens, UniProt P11712); experiment: Inhibition of human CYP2C9; format: ADME
# Cytochrome P450 3A4 = Cytochrome P450 3A4 (Homo sapiens, UniProt P08684); experiment: Inhibition of human CYP3A4; format: ADME
# hERG (KCNH2) = hERG (KCNH2) (Homo sapiens, UniProt Q12809); experiment: Inhibition of human ERG at 10 uM by patch clamp assay
# Procedure, shortened: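 hERG inhibition was measured by patch clamp, performed by an external contract laboratory.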
# Cytochrome P450 2D6 = Cytochrome P450 2D6 (Homo sapiens, UniProt P10635); experiment: Inhibition of human CYP2D6; format: ADME
# [4] = Half life in rat at 2 mg/kg, iv; format: ADME, organism-based; parameters: dose 2 mg/kg, route intravenous; conditions: in vivo
# Procedure, shortened: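 Rat dosing used the sodium salt, given IV at 2 mpk in water.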
# [5] = Half life in dog at 2 mg/kg, iv and 5 mg/kg, po; format: ADME, organism-based, Canis lupus familiaris; conditions: in vivo
# Procedure, shortened: (§2)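 Dog dosing used the sodium salt, given IV at 2 mpk in saline and PO at 5 mpk in 0.5% Methocel.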
# Mus musculus = experiment: Antiallergic effect in ovalbumin-sensitized BALB/c mouse allergic rhinitis model assessed as reduction in sneezing symptoms at 10 mg/kg, po administered 1 hr prior to OVA challenge on days 31 and 32 measured for 8 mins immediately after OVA challenge on day 32; format: functional, organism-based; parameters: dose 10 mg/kg
# Procedure, shortened: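 Female BALB/c mice sensitized with intraperitoneal OVA (10 µg in Alum) on days 0 and 7, then given nasal OVA challenge. Compound or water vehicle was dosed orally 1 h before challenge on days 31 and 32 only. Sneezing was counted over an 8 min session immediately after the day 32 challenge. n = 4–10 mice per group, means ± SEM, Dunnett's test after ANOVA versus vehicle.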
# [6] = Oral bioavailability in rat at 10 mg/kg; conditions: in vivo
# [7] = Oral bioavailability in dog at 5 mg/kg; format: ADME, organism-based, Canis lupus familiaris; conditions: in vivo; procedure, shortened: as §2
# Cytochrome P450 2C9, sequence (P11712 whole entry): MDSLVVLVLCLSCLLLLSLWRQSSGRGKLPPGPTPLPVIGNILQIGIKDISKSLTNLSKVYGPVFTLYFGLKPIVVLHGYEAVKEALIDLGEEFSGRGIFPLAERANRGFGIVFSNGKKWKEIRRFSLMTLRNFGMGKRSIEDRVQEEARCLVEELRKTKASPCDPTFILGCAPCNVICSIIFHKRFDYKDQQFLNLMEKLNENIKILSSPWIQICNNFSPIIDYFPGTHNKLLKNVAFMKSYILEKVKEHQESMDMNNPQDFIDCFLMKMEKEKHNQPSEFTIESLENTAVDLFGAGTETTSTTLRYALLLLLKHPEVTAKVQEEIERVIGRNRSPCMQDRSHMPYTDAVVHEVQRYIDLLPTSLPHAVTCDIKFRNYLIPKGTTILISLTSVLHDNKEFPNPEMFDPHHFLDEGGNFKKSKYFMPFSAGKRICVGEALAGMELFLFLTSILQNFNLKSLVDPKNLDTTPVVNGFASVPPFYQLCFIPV
# hERG (KCNH2), sequence (Q12809 whole entry): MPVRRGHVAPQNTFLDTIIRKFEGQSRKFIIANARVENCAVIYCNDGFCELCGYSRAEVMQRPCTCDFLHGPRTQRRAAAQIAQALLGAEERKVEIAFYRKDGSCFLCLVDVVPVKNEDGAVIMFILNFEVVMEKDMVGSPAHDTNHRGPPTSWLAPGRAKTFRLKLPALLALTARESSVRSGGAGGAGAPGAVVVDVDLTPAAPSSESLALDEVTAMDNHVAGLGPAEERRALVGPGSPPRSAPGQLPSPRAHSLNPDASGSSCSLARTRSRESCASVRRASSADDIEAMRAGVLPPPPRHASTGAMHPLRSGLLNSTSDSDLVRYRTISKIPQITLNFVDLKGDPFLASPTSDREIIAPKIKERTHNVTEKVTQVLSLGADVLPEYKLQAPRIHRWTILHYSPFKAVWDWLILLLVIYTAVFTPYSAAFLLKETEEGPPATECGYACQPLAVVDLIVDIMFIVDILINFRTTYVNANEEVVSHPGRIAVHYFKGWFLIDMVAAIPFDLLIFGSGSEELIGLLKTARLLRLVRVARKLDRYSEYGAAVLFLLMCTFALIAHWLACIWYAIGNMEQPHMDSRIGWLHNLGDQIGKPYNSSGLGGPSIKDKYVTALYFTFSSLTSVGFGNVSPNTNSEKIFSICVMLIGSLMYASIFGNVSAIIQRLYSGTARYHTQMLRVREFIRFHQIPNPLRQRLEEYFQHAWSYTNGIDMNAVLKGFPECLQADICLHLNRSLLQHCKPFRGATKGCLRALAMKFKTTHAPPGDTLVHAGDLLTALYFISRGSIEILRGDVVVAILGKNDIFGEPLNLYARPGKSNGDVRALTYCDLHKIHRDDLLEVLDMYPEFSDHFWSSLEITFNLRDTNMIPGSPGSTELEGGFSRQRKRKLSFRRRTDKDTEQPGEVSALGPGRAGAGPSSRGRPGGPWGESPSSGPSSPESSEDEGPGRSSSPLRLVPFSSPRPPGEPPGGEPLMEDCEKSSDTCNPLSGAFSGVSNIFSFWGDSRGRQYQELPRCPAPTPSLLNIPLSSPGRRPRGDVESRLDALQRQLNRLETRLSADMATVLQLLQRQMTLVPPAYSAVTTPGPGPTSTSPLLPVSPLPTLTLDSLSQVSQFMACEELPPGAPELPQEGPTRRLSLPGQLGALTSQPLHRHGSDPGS
# Cytochrome P450 3A4, sequence (P08684 whole entry): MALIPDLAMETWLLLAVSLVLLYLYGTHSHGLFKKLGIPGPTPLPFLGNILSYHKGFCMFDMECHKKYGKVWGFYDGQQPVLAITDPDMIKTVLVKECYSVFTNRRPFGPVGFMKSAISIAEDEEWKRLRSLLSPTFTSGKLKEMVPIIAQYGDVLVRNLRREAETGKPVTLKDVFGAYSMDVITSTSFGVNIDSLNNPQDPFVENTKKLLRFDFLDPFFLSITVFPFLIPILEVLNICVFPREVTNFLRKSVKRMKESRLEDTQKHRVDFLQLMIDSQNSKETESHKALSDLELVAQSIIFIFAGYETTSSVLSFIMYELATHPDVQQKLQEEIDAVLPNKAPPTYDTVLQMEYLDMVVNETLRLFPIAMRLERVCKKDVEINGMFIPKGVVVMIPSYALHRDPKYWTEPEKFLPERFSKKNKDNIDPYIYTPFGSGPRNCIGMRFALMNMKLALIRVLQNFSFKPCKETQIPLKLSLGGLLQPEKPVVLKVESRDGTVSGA
# Cytochrome P450 2D6, sequence (P10635 whole entry): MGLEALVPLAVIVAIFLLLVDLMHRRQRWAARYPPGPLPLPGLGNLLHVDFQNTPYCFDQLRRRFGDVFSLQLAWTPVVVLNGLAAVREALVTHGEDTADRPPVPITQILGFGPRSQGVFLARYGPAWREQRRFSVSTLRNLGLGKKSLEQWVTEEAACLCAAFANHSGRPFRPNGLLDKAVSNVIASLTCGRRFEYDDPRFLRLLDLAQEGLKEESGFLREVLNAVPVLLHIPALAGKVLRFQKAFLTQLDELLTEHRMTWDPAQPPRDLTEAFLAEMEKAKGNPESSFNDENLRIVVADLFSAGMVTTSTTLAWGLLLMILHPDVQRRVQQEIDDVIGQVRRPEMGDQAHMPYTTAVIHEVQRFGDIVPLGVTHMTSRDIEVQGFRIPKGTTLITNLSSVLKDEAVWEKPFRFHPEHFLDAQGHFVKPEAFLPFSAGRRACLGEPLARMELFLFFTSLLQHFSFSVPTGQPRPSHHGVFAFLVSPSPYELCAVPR
# Prostacyclin receptor, sequence (P43119 whole entry): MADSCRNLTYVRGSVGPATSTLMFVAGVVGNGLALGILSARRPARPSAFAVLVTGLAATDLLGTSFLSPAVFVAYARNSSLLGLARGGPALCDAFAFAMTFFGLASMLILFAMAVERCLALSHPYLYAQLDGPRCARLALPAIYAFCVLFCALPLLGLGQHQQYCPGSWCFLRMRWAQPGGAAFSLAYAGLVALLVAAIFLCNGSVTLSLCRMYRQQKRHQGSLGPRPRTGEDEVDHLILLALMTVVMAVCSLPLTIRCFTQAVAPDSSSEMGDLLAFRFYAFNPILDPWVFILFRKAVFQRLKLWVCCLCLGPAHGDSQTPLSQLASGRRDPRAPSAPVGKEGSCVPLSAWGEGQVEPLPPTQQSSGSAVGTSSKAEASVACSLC
Structure (SMILES),IC50 [1],IC50 [2],further results
CCN(Cc1cc(C(F)(F)F)ccc1-c1cc(CC(=O)O)ccc1OC)C(=O)OCc1cc(F)cc(F)c1,0.003 µM,0.011 µM,
COc1ccc(CC(=O)O)cc1-c1ccc(C(F)(F)F)cc1CN(C)C(=O)OCc1ccccc1,0.004 µM,0.018 µM,
CCN(Cc1cc(C(F)(F)F)ccc1-c1cc(CC(=O)O)ccc1OC)C(=O)OCc1cccc(Cl)c1,0.002 µM,0.01 µM,
COc1ccc(-c2cc(CC(=O)O)ccc2OC)c(CN2C(=O)O[C@H](c3ccccc3)[C@@H]2C)c1,1.3 µM,6.1 µM,
CCN(Cc1cc(C(F)(F)F)ccc1-c1cc(CC(=O)O)ccc1OC)C(=O)OCc1ccc(Cl)cc1,0.003 µM,0.007 µM,IC50 (Thromboxane A2 receptor): 11.3 µM; IC50 (Prostacyclin receptor): 33 µM; IC50 [3]: 4 µM; IC50 (Cytochrome P450 2C9): 18 µM; IC50 (Cytochrome P450 3A4): 21 µM; inhibition at 10 µM (hERG (KCNH2)): 22%; IC50 (Cytochrome P450 2D6): > 30 µM
CCN(Cc1cc(C(F)(F)F)ccc1-c1cc(CC(=O)O)ccc1OC)C(=O)OCc1ccccc1Cl,0.003 µM,0.011 µM,
COC(=O)N(Cc1ccccc1)Cc1cc(C(F)(F)F)ccc1-c1cc(CC(=O)O)ccc1OC,0.008 µM,0.031 µM,IC50 (Thromboxane A2 receptor): 62.4 µM; IC50 [3]: 12.6 µM; IC50 (Cytochrome P450 2C9): > 30 µM; IC50 (Cytochrome P450 3A4): > 30 µM; inhibition at 10 µM (hERG (KCNH2)): 1.2%; IC50 (Cytochrome P450 2D6): > 30 µM
COc1ccc(CC(=O)O)cc1-c1ccc(C(F)(F)F)cc1CNC(=O)OCc1ccccc1,0.045 µM,0.238 µM,
COC(=O)N(CCc1ccccc1)Cc1cc(C(F)(F)F)ccc1-c1cc(CC(=O)O)ccc1OC,0.024 µM,0.062 µM,
CCN(Cc1cc(C(F)(F)F)ccc1-c1cc(CC(=O)O)ccc1OC)C(=O)OCc1ccccc1,,,half-life [4]: 8.7 h; half-life [5]: 7.4 h; IC50 (Thromboxane A2 receptor): 23 µM; IC50 (Prostacyclin receptor): 56.2 µM; IC50 [3]: 4 µM; IC50 (Cytochrome P450 2C9): 18 µM; IC50 (Cytochrome P450 3A4): 18 µM; Activity (Mus musculus): Active; bioavailability [6]: 77%; bioavailability [7]: 89%; IC50 (Cytochrome P450 2D6): > 30 µM
COc1ccc(CC(=O)O)cc1-c1ccc(C(F)(F)F)cc1CNCCc1ccccc1,3.4 µM,11 µM,
CCN(Cc1cc(C(F)(F)F)ccc1-c1cc(CC(=O)O)ccc1OC)C(=O)OC,0.009 µM,0.016 µM,IC50 (Thromboxane A2 receptor): 67.4 µM; IC50 [3]: 36.4 µM; IC50 (Cytochrome P450 2C9): > 30 µM; IC50 (Cytochrome P450 3A4): > 30 µM; inhibition at 10 µM (hERG (KCNH2)): 5.9%; IC50 (Cytochrome P450 2D6): > 30 µM
COc1ccc(CC(=O)O)cc1-c1ccccc1CN1C(=O)O[C@H](c2ccccc2)[C@@H]1C,0.88 µM,2 µM,
COc1ccc(CC(=O)O)cc1-c1ccc(C(F)(F)F)cc1CN(C(=O)OCc1ccccc1)C1CCCC1,0.011 µM,0.053 µM,

# Now from value to compound, other results behind:
IC50 [1],IC50 [2],Structure (SMILES),further results
0.36 µM,1.8 µM,C[C@H]1[C@@H](c2ccccc2)OC(=O)N1Cc1cc(F)ccc1-c1ccc(CC(=O)O)cc1,
41 µM,62 µM,C[C@H]1[C@@H](c2ccccc2)OC(=O)N1Cc1cc(C(F)(F)F)ccc1-c1ccccc1CC(=O)O,
11 µM,38 µM,C[C@H]1[C@@H](c2ccccc2)OC(=O)N1Cc1cc(C(F)(F)F)ccc1-c1ccccc1CCC(=O)O,
9.8 µM,75 µM,C[C@H]1[C@@H](c2ccccc2)OC(=O)N1Cc1cc(C(F)(F)F)ccc1-c1cccc(CCC(=O)O)c1,
0.18 µM,4.5 µM,COc1ccc(CC(=O)O)cc1-c1ccc(C(F)(F)F)cc1CN1C(=O)O[C@H](c2ccccc2)[C@@H]1C,IC50 (Thromboxane A2 receptor): 63.7 µM; IC50 [3]: 31.3 µM; IC50 (Cytochrome P450 2C9): > 30 µM; IC50 (Cytochrome P450 3A4): > 30 µM; IC50 (Cytochrome P450 2D6): > 30 µM
0.34 µM,3 µM,C[C@H]1[C@@H](c2ccccc2)OC(=O)N1Cc1cc(C(F)(F)F)ccc1-c1cccc(CC(=O)O)c1,
0.36 µM,1.3 µM,COc1ccc(CC(=O)O)cc1-c1ccc(F)cc1CN1C(=O)O[C@H](c2ccccc2)[C@@H]1C,
27 µM,91 µM,C[C@H]1[C@@H](c2ccccc2)OC(=O)N1Cc1cc(C(F)(F)F)ccc1-c1cccc(C(=O)O)c1,
